The results in this text go back to paper PMC10783423 (Medicine, 2024).

Ends that are not written are not given here.

For this assay, the target named is Human thrombin (Homo sapiens, UniProt P00734). Briefly: Thrombin inhibitory assay with chromogenic substrate S-2238. It counts as biochemical. In a few lines: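 Human thrombin (2 U/mL working solution) premixed with test peptide at a range of concentrations. Chromogenic substrate S-2238 (1 mM solution) then added; blanks received buffer instead. All components were in 50 mM Tris-HCl, pH 7.5. Reaction ran 5 min at 37°C, with absorbance read at 375 nm. IC50 was taken as the peptide concentration giving 50% thrombin inhibition.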

The substance AEGYA [P1] had an IC50 of 0.53 µM.
Next, EVVNQ [P2]: 4.35 µM; FASRW [P5]: 2.67 µM.
In the case of FFQQSGG [FFQQSGG], the IC50 was found to be 2670 µM.
Take FVEIQAL [FVEIQAL]: the IC50 stood at 530 µM.
Next, SLVTKVS [SLVTKVS]: 4350 µM.
